The RNAGym collection of RNA variant scans (doi:10.1126/science.aae0568)
Variants at the floor of the assay were thinned out.

B1: tRNA (parent)
chain: GUUCCGUUGGCGUAAUGGUAACGCGUCUCCCUCCUAAGGAGAAGACUGCGGGUUCGAGUCCCGUACGGAACG

Variants of: B1
Assay: yeast fitness relative to wild type (ratio to wild type); higher = fitter; tRNA-Arg(CCU), competitive growth, 37 C, YPD
How it was run: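 A pool of Saccharomyces cerevisiae strains, each with a tRNA-Arg(CCU) gene variant at the native genomic locus, was competed in YPD at 37°C for 24 hours across six parallel replicates. The variants had been chemically synthesised at a 3% per-site mutation rate over 69 sites, and gene amplicons before and after competition were read by 100-nucleotide paired-end sequencing. Darwinian fitness relative to wild type rested on changes in genotype frequencies. Genotypes required ≥ 100 starting reads, and estimates < 0.5 were set to 0.5.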

Variant | yeast fitness
A15G G23A | 0.931
A15C G17A G38C U59C | 0.569
A15G C27A G51C | ≤ 0.5
A15G A43G A57U | 0.793
A15C G52A A70U | ≤ 0.5
A15C G52A C66U | ≤ 0.5
A15G C24G G48C | ≤ 0.5
A15C U47A G68U | 0.57
A15C U19A C24G C34G C46U U54C C61A A70U | ≤ 0.5
A15C U28A C34G A43U | 0.564
A15G A57U G68U | ≤ 0.5
A15G C34U A42G C49A | ≤ 0.5
A15C U47G G52A G68A | ≤ 0.5
A15G A45U A70G | 0.617
A15C G25A A42U A65C G67U | ≤ 0.5
A15G A43C G67U A70U | ≤ 0.5
A15C G17C A45U | ≤ 0.5
A15G G17A C46U | 0.738
A15G G18A C49U | 0.669
A15C U26A A40C | 0.63
A15G C33G G51A | 0.665

Variant | yeast fitness
A15G A36U C61U A65U | ≤ 0.5
A15C U54A C61U A70U | 0.645
A15G C30A C49G C55U | ≤ 0.5
A15C U16C A37C A43C | ≤ 0.5
A15G C60A | 0.687
A15G C60G | 0.668
A15G C33G G50A | ≤ 0.5
A15G C49A A69U | 0.579
A15C G44A A57C | ≤ 0.5
A15C U16C C31G A69U | ≤ 0.5
A15C G41C U59G A70G | ≤ 0.5
A15G C29A A40G G48A | ≤ 0.5
A15G C27U A65G | 0.748
A15G C31A U54C | ≤ 0.5
A15C G18A U19G | ≤ 0.5
A15G C27A C46U | 0.627
A15C U47G | 0.663
A15C G48C G68U | 0.548
A15G A45C | 0.796
A15G A45G | 0.853
A15G C55U | 0.75

Variant | yeast fitness
A15G C55G | 0.641
A15C U28G A45G G51C A70G | 0.584
A15G C46U A70U | 0.829
A15C G48C C66A | ≤ 0.5
A15C G23C A65G | ≤ 0.5
A15C U19A A70C | ≤ 0.5
A15C U28A C30U C34G A43U | ≤ 0.5
A15G A42C C49A C62U A69C | ≤ 0.5
A15G C24U | 1.01
A15G C24G | 0.586
A15G C24A | 0.587
A15G A37C C46U C49U | ≤ 0.5
A15C U28C C34G | ≤ 0.5
A15G A69U | 1.04
A15G A69G | 1.05
A15C U26A C31G U32A | ≤ 0.5
A15G C30U | 0.894
A15G C30A | 0.807
A15G C30G | 0.631
A15G C30U C33A G41C C46U G48C | 0.551
A15G A20G C49A C62U | 0.567

Variant | yeast fitness
A15C U59C | 0.741
A15G C22U A70C | 0.594
A15G A20C C24G G41C C46A C62G | ≤ 0.5
A15C G41C C46A | ≤ 0.5
A15G C46G | 0.897
A15G C33G G44A C46G C66U | ≤ 0.5
A15C G17C C31A U32C G44C | ≤ 0.5
A15G A45U C61G | 0.6
A15G C31U U35C | 0.609
A15C G44A | 0.707
A15C U19G C55G | ≤ 0.5
A15G C24G C29U C34G U35C C46G | 0.618
A15G C22U G68C | ≤ 0.5
A15C G39A C60G A70G | ≤ 0.5
A15C U53A | 0.578
A15G C30G U64C | ≤ 0.5
A15C G18C U26C C29A C34G | 0.616
A15C G41C C49U G68C | ≤ 0.5
A15C G18C A42C | ≤ 0.5
A15C U19C A37C G51A | ≤ 0.5
